Data published in ChEMBL document CHEMBL1138098, “Novel 1,4-benzodiazepine-2,5-diones as Hdm2 antagonists with improved cellular activity” (Bioorg Med Chem Lett, 2006).

What was measured:
JAR [1] = assay: Induction of PIG3 production in JAR cells at 1.1 uM; format: functional, Homo sapiens
How it was run: (§1)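 JAR cells were treated with compound at 1.1, 3.3, 10 or 30 μM. PIG-3 protein was measured by ELISA and normalized to cellular protein, reported as ng/mg.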

JAR [2] = assay: Induction of PIG3 production in JAR cells at 3.3 uM; format: functional, Homo sapiens; how it was run: as §1
JAR [3] = assay: Induction of PIG3 production in JAR cells at 10 uM; format: functional, Homo sapiens; how it was run: as §1
JAR [4] = assay: Induction of PIG3 production in JAR cells at 30 uM; format: functional, Homo sapiens; how it was run: as §1
[5] = biological target: E3 ubiquitin-protein ligase Mdm2 (Homo sapiens, UniProt Q00987); assay: Inhibition of p53-Hdm2 interaction by FP assay
E3 ubiquitin-protein ligase Mdm2, sequence (Q00987 whole entry): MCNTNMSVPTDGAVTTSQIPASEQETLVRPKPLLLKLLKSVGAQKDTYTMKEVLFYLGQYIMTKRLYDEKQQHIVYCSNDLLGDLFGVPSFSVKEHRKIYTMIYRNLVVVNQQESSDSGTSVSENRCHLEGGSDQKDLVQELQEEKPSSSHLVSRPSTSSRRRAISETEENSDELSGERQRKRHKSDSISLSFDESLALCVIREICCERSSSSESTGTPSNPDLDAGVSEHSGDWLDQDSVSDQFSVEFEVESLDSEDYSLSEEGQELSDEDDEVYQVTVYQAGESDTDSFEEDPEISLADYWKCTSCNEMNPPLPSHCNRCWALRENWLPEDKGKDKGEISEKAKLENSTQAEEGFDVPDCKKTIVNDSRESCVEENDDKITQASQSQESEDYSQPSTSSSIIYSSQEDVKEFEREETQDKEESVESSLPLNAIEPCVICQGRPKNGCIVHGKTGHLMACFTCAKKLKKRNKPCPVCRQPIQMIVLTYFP

IC50 [5] | SMILES | Activity (JAR [1]) | Activity (JAR [2]) | Activity (JAR [3]) | Activity (JAR [4])
 | CC(c1ccc(Cl)cc1N)N1C(=O)c2cc(I)ccc2N(CCCCC(=O)O)C(=O)[C@@H]1c1ccc(Cl)cc1 (stereo not given in full) | 44 ng/mg | 77 ng/mg |  | 
 | Nc1cc(Cl)ccc1CN1C(=O)c2cc(I)ccc2N(CCCCC(=O)O)C(=O)[C@@H]1c1ccc(Cl)cc1 | 47 ng/mg | 74 ng/mg | 196 ng/mg | 
 | C[C@H](c1cc(O)c(Cl)cc1N)N1C(=O)c2cc(I)ccc2N(CCN2CCOCC2)C(=O)[C@@H]1c1ccc(Cl)cc1 | 34 ng/mg | 54 ng/mg | 111 ng/mg | 
 | COCCOCCN1C(=O)[C@H](c2ccc(Cl)cc2)N([C@H](C)c2ccc(Cl)cc2N)C(=O)c2cc(I)ccc21 | 78 ng/mg | 218 ng/mg | 375 ng/mg | 
 | C[C@H](c1cc(F)c(Cl)cc1N)N1C(=O)c2cc(I)ccc2N(CCN2CCOCC2)C(=O)[C@@H]1c1ccc(Cl)cc1 | 37 ng/mg | 110 ng/mg | 313 ng/mg | 
 | CN(C)CCCN1C(=O)[C@H](c2ccc(Cl)cc2)N(Cc2ccc(Cl)cc2N)C(=O)c2cc(I)ccc21 | 36 ng/mg | 68 ng/mg | -92 ng/mg | 
 | C[C@H](c1ccc(Cl)cc1N)N1C(=O)c2cc(I)ccc2N(CCN2CCOCC2)C(=O)[C@@H]1c1ccc(Cl)cc1 | 79 ng/mg | 234 ng/mg | 395 ng/mg | 
 | CN(C)CCCCN1C(=O)[C@H](c2ccc(Cl)cc2)N(Cc2ccc(Cl)cc2N)C(=O)c2cc(I)ccc21 | 32 ng/mg | 79 ng/mg | -136 ng/mg | 
 | CC(c1ccc(Cl)cc1)N1C(=O)c2cc(I)ccc2N(CCCCC(=O)O)C(=O)[C@@H]1c1ccc(Cl)cc1 (stereo not given in full) | 60 ng/mg | 79.7 ng/mg | 208.7 ng/mg | 484.3 ng/mg
 | CN1CCN(CCCCN2C(=O)[C@H](c3ccc(Cl)cc3)N(Cc3ccc(Cl)cc3N)C(=O)c3cc(I)ccc32)CC1 | 43 ng/mg | 125 ng/mg | 32 ng/mg | 
 | Nc1cc(Cl)ccc1CN1C(=O)c2cc(I)ccc2N(CCCN2CCOCC2)C(=O)[C@@H]1c1ccc(Cl)cc1 | 55 ng/mg | 184 ng/mg | 375 ng/mg | 
> 12.5 µM | C=CCOc1cc(Cl)ccc1CN1C(=O)c2cc(I)ccc2N(CCOCCOC)C(=O)[C@@H]1c1ccc(Cl)cc1 |  |  |  | 
 | CN1CCN(CCCN2C(=O)[C@H](c3ccc(Cl)cc3)N(Cc3ccc(Cl)cc3N)C(=O)c3cc(I)ccc32)CC1 | 57 ng/mg | 198 ng/mg | 385 ng/mg | 
 | COCCOCCN1C(=O)[C@H](c2ccc(Cl)cc2)N(Cc2ccc(Cl)cc2O)C(=O)c2cc(I)ccc21 | 62.3 ng/mg | 74 ng/mg | 99 ng/mg | 
